Screens as filed in PubChem BioAssay.
T cruzi growth-1 = T. cruzi intracellular proliferation inhibitors, primary screen, cell-based, beta-gal Tulahuen parasites, NIH3T3 host, luminescence | T. cruzi beta-gal in NIH3T3, GalScreen luminescence, 90 h | inhibition, % at 8.34 µM | 77,000 tested, 5.9% active | AID 624255, 2012;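 active = mean inhibition above about 93%, with at least 55% of replicates each passing it, limit read from the data, passing the limit was not always enough; inconclusive = only one of those two conditions holds; inactive = neither condition holds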
GASC1 inh = inhibitors of GASC-1 (KDM4C) histone demethylase, primary screen, biochemical, single concentration HTS. Lysine-specific demethylase 4C (Homo sapiens), Q9H3R0. GST-KDM4C 2-372, H3K9me3 peptide, LANCE TR-FRET. inhibition, % at 12.5 µM. 96,000 tested, 0.15% active. AID 720574, 2013;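 active = mean replicate inhibition above about 25%, with at least 55% of replicates also reaching it, limit read from the data, passing the limit was not always enough; inconclusive = only one of those two conditions met; inactive = neither condition met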
Target sequence (Q9H3R0 2-372 limits assumed): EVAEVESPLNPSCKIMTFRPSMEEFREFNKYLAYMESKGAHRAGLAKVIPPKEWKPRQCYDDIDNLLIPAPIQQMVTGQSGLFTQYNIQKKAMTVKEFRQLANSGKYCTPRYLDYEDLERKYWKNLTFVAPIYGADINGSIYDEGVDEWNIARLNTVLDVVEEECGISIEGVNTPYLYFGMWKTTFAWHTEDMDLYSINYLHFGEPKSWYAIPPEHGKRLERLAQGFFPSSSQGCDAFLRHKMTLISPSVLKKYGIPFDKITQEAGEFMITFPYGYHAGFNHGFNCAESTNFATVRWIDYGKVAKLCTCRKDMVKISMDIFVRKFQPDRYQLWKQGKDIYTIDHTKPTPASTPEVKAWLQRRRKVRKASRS
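Material: GST-tagged GASC-1 (JMJD2C) catalytic fragment, aa 2-372 / Quantity: enzyme final amount 10 nM / Medium: HEPES buffer, pH 7.5, plus ascorbate / Doses: one test concentration per compound / Incubation: 30 min reaction, 60 min detection, RT / Measured by: LANCE TR-FRET / Read-out: inhibition from TR-FRET ratio decrease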
IDH1 mut inh = inhibitors of IDH1 R132H reductase, primary screen, biochemical, plate reader, single point; inhibition, % at 10 µM; Isocitrate dehydrogenase [NADP] cytoplasmic (Homo sapiens), O75874; AID 624101, 2012; diaphorase/resazurin fluorescence, 60 min; 70,000 tested, 0.18% active; in the data active = inhibition above about 34%; inconclusive = no clear call, values can overlap the other calls; inactive = below about 11%;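 also: 0% = DMSO and 100% = no enzyme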
Target sequence (O75874 whole entry R132H): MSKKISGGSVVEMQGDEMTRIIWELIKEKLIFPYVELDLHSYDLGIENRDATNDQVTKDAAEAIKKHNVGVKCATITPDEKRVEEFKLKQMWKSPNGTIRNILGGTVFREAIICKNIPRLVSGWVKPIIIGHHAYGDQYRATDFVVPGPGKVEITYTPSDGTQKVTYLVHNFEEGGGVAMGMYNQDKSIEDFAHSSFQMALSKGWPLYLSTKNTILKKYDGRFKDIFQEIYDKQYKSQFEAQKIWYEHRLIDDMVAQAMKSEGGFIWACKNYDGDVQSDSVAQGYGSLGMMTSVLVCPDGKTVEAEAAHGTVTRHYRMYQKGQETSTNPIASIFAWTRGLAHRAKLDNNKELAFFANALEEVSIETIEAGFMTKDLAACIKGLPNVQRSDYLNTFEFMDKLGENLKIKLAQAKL
T cruzi growth-2 = T. cruzi intracellular proliferation inhibitors, confirmation, cell-based, NIH3T3 host, beta-gal parasite, luminescence, cherry-pick; shares compounds with T cruzi growth-1; T. cruzi beta-gal in NIH3T3, GalScreen luminescence, 90 h; inhibition, % at 8.35 µM; 5,600 tested, 72% active; AID 651739, 2012;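 active = mean replicate inhibition above about 95% and at least 55% of replicates individually reaching it, limit read from the data; inconclusive = only one of the two criteria is met; inactive = neither criterion is met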
T cruzi growth-3 = inhibitors of intracellular T. cruzi replication, confirmation, NIH3T3 host cells, beta-gal parasites, cherry-pick, set 2. shares compounds with T cruzi growth-1. T. cruzi beta-gal in NIH3T3, GalScreen luminescence, 90 h. inhibition, % at 2.09 µM. 5,600 tested, 21% active;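 active = mean inhibition above about 95%, with at least 55% of replicates also reaching it, limit read from the data; inconclusive = meets just one of the two conditions; inactive = meets neither condition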;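 also: plate controls were neutral control median for no effect and positive control median for full effect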
3T3 cytotox = cytotoxicity in mouse NIH/3T3 fibroblasts, confirmation, cytotoxicity control for T. cruzi proliferation inhibitor project, cell-based, cherry-pick, single point; shares compounds with T cruzi growth-1; NIH/3T3 viability, CellTiter-Glo ATP luminescence, 90 h; cytotoxicity (signal decrease), % at 8.35 µM; 5,600 tested, 14% active;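 active = mean signal decrease across replicates above about 35% based on untreated-well scatter, with enough replicates individually passing, limit read from the data; inconclusive = no rule stated though some were filed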;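 also: 0% = median of neutral control wells and 100% = median of positive control wells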
NIH3T3 tox 2 = NIH/3T3 fibroblast cytotoxicity, confirmation, cytotoxicity control, cell-based, cherry-pick, single point, set 2; 5,600 tested, 56% active; shares compounds with T cruzi growth-1; inhibition, % at 24.9 µM; AID 651744, 2012; NIH/3T3 viability, CellTiter-Glo ATP luminescence, 90 h;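 active = mean loss of cell viability signal at or above a set limit, and enough replicates individually reaching it; inconclusive = meets only the mean limit or only the replicate share; inactive = meets neither condition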;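 also: 0% = median of neutral control wells and 100% = median of positive control wells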
An asterisk follows results filed as active; u = inconclusive; x = not tested or not shown. Only a selection was taken, and hits are over-represented in it overall.

SMILES | T cruzi growth-1 | GASC1 inh | IDH1 mut inh | T cruzi growth-2 | T cruzi growth-3 | 3T3 cytotox | NIH3T3 tox 2
CCC(=O)Nc1ccc2c(c1)C(=O)N(C)[C@@H]1CC[C@H](CC(=O)N[C@H](C)c3ccccc3)O[C@@H]1CO2 | 8.7 | 0.8 | x | x | x | x | x
COc1ccc(CN(C)C[C@H]2Oc3ccc(NC(=O)Nc4ccc(F)cc4)cc3CC(=O)N([C@@H](C)CO)C[C@H]2C)cc1 | x | x | 2.6 | x | x | x | x
O=C(C[C@@H]1C[C@H]2c3cc(NS(=O)(=O)c4ccccc4)ccc3O[C@H]2[C@@H](CO)O1)N1CCCCC1 | 100.9* | -2.5 | 0.3 | 70.4 | -8.9 | -2.2 | 15.9
C[C@@H]1CN([C@@H](C)CO)C(=O)c2ccccc2-c2ccccc2CO[C@@H]1CN(C)S(=O)(=O)c1ccc(F)cc1 | 16.1 | -1.1 | -0.4 | x | x | x | x
CC(C)NC(=O)N(C)C[C@@H]1Oc2cc(C#Cc3cccc(F)c3)ccc2S(=O)(=O)N([C@H](C)CO)C[C@@H]1C | 60.9 | 13.7 | 0.1 | x | x | x | x
COCC#Cc1ccc2c(c1)O[C@H](CN(C)Cc1ccncc1)[C@H](C)CN([C@H](C)CO)S2(=O)=O | 29.1 | 1.8 | 11.9 | x | x | x | x
CO[C@H]1CN(C)C(=O)c2cc(NC(=O)Nc3cc(F)ccc3F)ccc2OC[C@H](C)NC[C@H]1C | 39.7 | 0.3 | 0.1 | x | x | x | x
Cc1ccc(S(=O)(=O)N2CC[C@@H]3[C@H](CO)Nc4ccc(-c5ccccc5F)cc4[C@@H]32)cc1 | 111.9* | 0.8 | x | 101.7* | 110.3* | 40.4* | 59.9*
CC(C)CC#Cc1ccc2c(c1)O[C@H](CN(C)S(C)(=O)=O)[C@H](C)CN([C@H](C)CO)S2(=O)=O | 24.2 | 12.1 | -2.5 | x | x | x | x
Cc1ccccc1S(=O)(=O)N1[C@H](C#N)[C@@H](c2ccccc2)[C@H]1CO | 18.9 | -0.2 | x | x | x | x | x
Cn1cnc(CCNC(=O)C[C@H]2CC[C@H]3[C@@H](COC[C@H](O)CN3C(=O)Nc3ccccc3)O2)c1 | 2.0 | 0.7 | x | x | x | x | x
CO[C@H]1CN(C)C(=O)c2ccc(NC(=O)NC(C)C)cc2OC[C@H](C)N(C(=O)CC2CC2)C[C@@H]1C | x | 0.2 | x | x | x | x | x
O=C(NC1CCCC1)[C@@H]1[C@@H](CO)[C@@H]2Cn3c(ccc(-c4cccc(F)c4)c3=O)[C@H]1N2 | 15.5 | -1.9 | x | x | x | x | x
CN1C(=O)c2cc(NC(=O)c3cccc(F)c3)ccc2OC[C@@H]2O[C@H](CC(=O)NCc3ccccc3)CC[C@H]21 | -17.1 | -0.7 | x | x | x | x | x
COc1ccccc1CNC(=O)C[C@H]1C[C@@H]2c3cc(NC(=O)NC4CCCC4)ccc3O[C@@H]2[C@@H](CO)O1 | 109.0* | 1.1 | 0.3 | 28.9 | 22.7 | -1.5 | -1.6
C/C=C/c1ccc2c(c1)O[C@H](CN(C)C(=O)c1ccc3c(c1)OCO3)[C@H](C)CN([C@@H](C)CO)S2(=O)=O | 77.0 | -1.2 | 0.2 | x | x | x | x
CCC(=O)NC[C@H]1[C@H](c2ccc(C3=CCCC3)cc2)[C@@H](CO)N1C(C)=O | 76.4 | -0.5 | x | x | x | x | x
C[C@@H]1CCCCO[C@H](CN(C)C(=O)NC2CCCCC2)[C@@H](C)CN([C@H](C)CO)C(=O)c2cc(NS(=O)(=O)c3ccccc3)ccc2O1 | 34.6 | -0.2 | x | x | x | x | x
COc1ccc(NC(=O)Nc2ccc3c(c2)C(=O)N([C@@H](C)CO)C[C@@H](C)[C@H](CN(C)S(=O)(=O)c2ccc(F)cc2)OCCCC[C@@H](C)O3)cc1 | u | -0.6 | 0.7 | 109.2* | 43.8 | -25.1 | 11.3
C[C@@H]1CN([C@H](C)CO)C(=O)c2cc(C#CCN(C)C)cnc2O[C@H]1CN(C)Cc1ccccc1F | 100.9* | 3.9 | 0.1 | 83.3 | 29.3 | 14.7 | 4.8
C[C@H](CO)N1C[C@H](C)[C@H](CN(C)S(=O)(=O)c2ccc(F)cc2)Oc2cc(C#Cc3ccncc3)ccc2S1(=O)=O | 114.3* | -5.9 | 1.0 | 92.2 | 45.5 | u | 64.8*
CNC[C@@H]1OCCCC[C@H](C)Oc2ccc(NS(=O)(=O)c3ccccc3)cc2C(=O)N([C@H](C)CO)C[C@@H]1C | 13.0 | 0.6 | 3.6 | x | x | x | x
COc1ccccc1S(=O)(=O)N(C)C[C@H]1OCc2ccccc2-c2c(n(C)c3ccccc23)C(=O)N([C@H](C)CO)C[C@H]1C | 22.1 | 0.2 | x | x | x | x | x
O=C(Nc1ccc2c(c1)[C@@H]1C[C@H](CC(=O)N3CCCCC3)O[C@@H](CO)[C@@H]1O2)Nc1ccccc1F | 5.3 | -1.1 | -0.7 | x | x | x | x
CC(C)NC(=O)N(C)C[C@H]1Oc2cc(C#Cc3ccc(F)cc3)ccc2S(=O)(=O)N([C@@H](C)CO)C[C@H]1C | 107.3* | 0.1 | -0.4 | 105.3* | 21.0 | -16.5 | 19.2
SMILES | T cruzi growth-1 | GASC1 inh | IDH1 mut inh | T cruzi growth-2 | T cruzi growth-3 | 3T3 cytotox | NIH3T3 tox 2
COCC#Cc1ccc([C@H]2[C@@H](CO)N3CCCCN(C(=O)CN(C)C)C[C@H]23)cc1 | 120.7* | -0.7 | x | 50.5 | 35.5 | -24.2 | -4.0
C[C@@H]1CN([C@@H](C)CO)C(=O)c2cc(N(C)C)ccc2O[C@@H]1CN(C)Cc1ccc(Cl)c(Cl)c1 | 75.2 | 0.7 | -0.1 | x | x | x | x
CN(C[C@H]1N[C@@H](CO)[C@H]1c1ccc(-c2cccc(F)c2)cc1)C(=O)C1CCC1 | 24.9 | -2.4 | x | x | x | x | x
CCC(=O)N1CCCCN2[C@H](CO)[C@H](c3ccc(/C=C/c4ccccc4)cc3)[C@H]2C1 | 117.3* | -2.8 | x | 101.9* | 66.1 | 26.6 | 105.1*
C[C@@H]1CN([C@@H](C)CO)C(=O)c2cc(C#CC3CCCCC3)cnc2O[C@H]1CN(C)S(=O)(=O)c1cccc(F)c1 | x | x | 0.6 | x | x | x | x
O=C(c1ccccc1)N1CC[C@@H]2[C@@H](CO)Nc3ccc(-c4ccc(F)cc4)cc3[C@@H]21 | 69.2 | -1.1 | x | x | x | x | x
Cn1cnc(CCNC(=O)C[C@@H]2CC[C@H]3[C@@H](COC[C@@H](O)CN3C(=O)Nc3ccc(C(F)(F)F)cc3)O2)c1 | 107.0* | 0.6 | x | -32.6 | 5.4 | 5.9 | 14.9
C[C@@H]1CCCCO[C@H](CN(C)C(=O)C2CCCCC2)[C@@H](C)CN([C@@H](C)CO)C(=O)c2cc(NC(=O)Nc3ccc(C(F)(F)F)cc3)ccc2O1 | 120.5* | -0.5 | 1.9 | 97.8* | 106.2* | -13.1 | -8.4
